Test results taken from article PMC3378324 (Febs Letters, 2012).

B1: ALIXV+PRR: Human Alix recombinant construct (ALIXV+PRR) consisting of residues 362–760 (protein)
chain: SVQQSLAAYNQRKADLVNRSIAQMREATTLANGVLASLNLPAAIEDVSGDTVPQSILTKSRSVIEQGGIQTVDQLIKELPELLQRNREILDESLRLLDEEEATDNDLRAKFKERWQRTPSNELYKPLRAEGTNFRTVLDKAVQADGQVKECYQSHRDTIVLLCKPEPELNAAIPSANPAKTMQGSEVVNVLKSLLSNLDEVKKEREGLENDLKSVNFDMTSKFLTALAQDGVINEEALSVTELDRVYGGLTTKVQESLKKQEGLLKNIQVSHQEFSKMKQSNNEANLREEVLKNLATAYDNFVELVANLKEGTKFYNELTEILVRFQNKCSDIVFARKTERDELLKDLQQSIAREPSAPSIPTPAYQSSPAGGHAPTPPTPAPRTMPPTKPQPPARPPP
modifications: left off: His6-Smt3, N-terminal, state not stated
B2: Alix: ALG-2 (apoptosis-linked gene 2)-interacting protein X, an adapter protein (protein, UniProt Q8WUM4 2-868, looked up)
Programmed cell death …: ATFISVQLKKTSEVDLAKPLVKFIQQTYPSGGEEQAQYCRAAEELSKLRRAAVGRPLDKHEGALETLLRYYDQICSIEPKFPFSENQICLTFTWKDAFDKGSLFGGSVKLALASLGYEKSCVLFNCAALASQIAAEQNLDNDEGLKIAAKHYQFASGAFLHIKETVLSALSREPTVDISPDTVGTLSLIMLAQAQEVFFLKATRDKMKDAIIAKLANQAADYFGDAFKQCQYKDTLPKEVFPVLAAKHCIMQANAEYHQSILAKQQKKFGEEIARLQHAAELIKTVASRYDEYVNVKDFSDKINRALAAAKKDNDFIYHDRVPDLKDLDPIGKATLVKSTPVNVPISQKFTDLFEKMVPVSVQQSLAAYNQRKADLVNRSIAQMREATTLANGVLASLNLPAAIEDVSGDTVPQSILTKSRSVIEQGGIQTVDQLIKELPELLQRNREILDESLRLLDEEEATDNDLRAKFKERWQRTPSNELYKPLRAEGTNFRTVLDKAVQADGQVKECYQSHRDTIVLLCKPEPELNAAIPSANPAKTMQGSEVVNVLKSLLSNLDEVKKEREGLENDLKSVNFDMTSKFLTALAQDGVINEEALSVTELDRVYGGLTTKVQESLKKQEGLLKNIQVSHQEFSKMKQSNNEANLREEVLKNLATAYDNFVELVANLKEGTKFYNELTEILVRFQNKCSDIVFARKTERDELLKDLQQSIAREPSAPSIPTPAYQSSPAGGHAPTPPTPAPRTMPPTKPQPPARPPPPVLPANRAPSATAPSPVGAGTAAPAPSQTPGSAPPPQAQGPPYPTYPGYPGYCQMPMPMGYNPYAYGQYNMPYPPVYHQSPGQAPYPGPQQPSYPFPQPPQQSYYPQQ

What was measured:
Hck-SH3-GST = test: GST pull-down, SDS-PAGE and Coomassie blue staining; assay type: binding, human; details: in vitro
How it was run: (§1)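 Partner protein: human Alix fragment ALIX_V+PRR (residues 362–760, V domain plus SH3-binding proline-rich region), expressed with an N-terminal His6-Smt3 tag in E. coli BL21(DE3). Baits were GST-fused SH3 domains (Hck; Fyn wild-type; Fyn RT-loop mutant with Arg96 replaced by Ile). In vitro GST pull-down; bound protein resolved by SDS-PAGE and visualised by Coomassie blue staining.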

Fyn(R96I)-SH3-GST = test: as above; assay type: binding; details: in vitro
How it was run: as §1

[1] = test system: Hck-SH3, Fyn(WT)-SH3, and Fyn(R96I)-SH3; test: NMR 1H-15N HSQC, comparison across SH3 domains; assay type: binding; details: 1 equivalent of ALIXV+PRR
[2] = SAXS; apo; compared with 190 ± 10 Å; ref [12]; cited from earlier work
Hck = details: ref [12]; cited from earlier work

Molecule	GST pull-down binding (Hck-SH3-GST)	GST pull-down binding (Fyn(R96I)-SH3-GST)	involvement of nSrc loop, Hck-SH3 versus Fyn(R96I)-SH3 [1]	maximum diameter (Dm) compared with Fyn(R96I)-SH3-bound ALIXV+PRR [2]	binding to and activation of Hck (Hck)
B1	binding	binding	the nSrc loop seems to be more involved in the Hck-SH3–ALIXV+PRR interaction than in the Fyn(R96I)-SH3–ALIXV+PRR interaction	the same	
B2					binds to and activates Hck
